Most compounds without a hit are left out; they make up all but 1.8% or so of the library.
CHRM4 agonist – human M4 muscarinic receptor agonists, primary screen, CHO-K1 cells, Fluo-8 calcium fluorescence; Muscarinic acetylcholine receptor M4 (Homo sapiens), P08173; CHO-K1 hM4/Gqi5; vehicle 0%, full acetylcholine response 100%; activation, % at 3 µM; 360,000 compounds, 0.14% hits;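 active = activation above the run mean over all test wells plus 3 SD, cut at about 32% in these data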;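 also: peak over basal fluorescence ratio per well then scaled between controls; 0% = DMSO wells and 100% = acetylcholine at EC100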
M4 PAM – human M4 muscarinic receptor positive allosteric modulators, primary screen, CHO-K1 cells, Fluo-8 calcium fluorescence; Muscarinic acetylcholine receptor M4 (Homo sapiens), P08173; CHO-K1 hM4/Gqi5, ACh EC20; 0% = ACh EC20, 100% = maximal ACh; activation, % at 3 µM; 360,000 compounds, 0.4% hits;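 active = activation above its plate's cutoff, the mean activation of sample wells plus 3 SD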
M5 ag – human M5 muscarinic receptor agonists, primary screen, CHO-K1 cells, Fluo-8 calcium fluorescence. Muscarinic acetylcholine receptor M5 (Homo sapiens), P08912. CHO-K1 hM5 cells; 0% DMSO wells, 100% maximal acetylcholine response. activation, % at 3 µM. 360,000 compounds, 0.19% hits. AID 624037, 2012;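 active = activation above the run's mean over test compounds plus 3 SD, cut at about 23% in these data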;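 also: signal is peak over basal fluorescence ratio across the kinetic read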
Target sequence (P08912 whole entry, looked up): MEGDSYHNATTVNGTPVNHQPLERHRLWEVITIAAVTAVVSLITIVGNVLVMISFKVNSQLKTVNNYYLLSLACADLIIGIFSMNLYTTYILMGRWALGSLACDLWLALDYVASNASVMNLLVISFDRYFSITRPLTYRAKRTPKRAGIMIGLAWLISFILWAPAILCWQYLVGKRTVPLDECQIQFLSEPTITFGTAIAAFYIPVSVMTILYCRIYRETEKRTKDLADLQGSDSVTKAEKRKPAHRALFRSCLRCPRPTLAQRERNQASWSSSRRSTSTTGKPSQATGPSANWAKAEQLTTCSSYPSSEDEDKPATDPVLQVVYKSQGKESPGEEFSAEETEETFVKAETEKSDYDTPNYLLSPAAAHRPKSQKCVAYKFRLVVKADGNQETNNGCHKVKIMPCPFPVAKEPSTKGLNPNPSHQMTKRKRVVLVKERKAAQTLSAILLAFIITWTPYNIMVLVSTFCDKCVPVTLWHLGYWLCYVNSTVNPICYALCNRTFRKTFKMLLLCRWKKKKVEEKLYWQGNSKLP
M4 antag – human M4 muscarinic receptor antagonists, primary screen, CHO cells, Fluo-8 calcium fluorescence | inhibition, % at 3 µM | CHO-hM4 cells, ACh EC80 | 360,000 compounds, 0.73% hits | Muscarinic acetylcholine receptor M4 (Homo sapiens), P08173;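 active = inhibition above its plate's cutoff, the mean inhibition of sample wells plus 3 SD, cut at about 27% in these data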;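 also: 0% = acetylcholine EC80 with DMSO and 100% = DMSO without agonist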
M5 PAM – human M5 muscarinic receptor positive allosteric modulators, primary screen, CHO-K1 cells, Fluo-8 calcium fluorescence; Muscarinic acetylcholine receptor M5 (Homo sapiens), P08912; CHO-K1 hM5, ACh EC20 PAM; 0% = ACh EC20, 100% = ACh EC100; AID 624038, 2012; activation, % at 3 µM; 360,000 compounds, 0.3% hits;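 active = activation above the run cutoff, the mean activation of all test compounds plus 3 SD, cut at about 18% in these data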
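Assay system: CHO-K1 hM5 cells. Also added: acetylcholine at EC20 concentration, added after compound. Dosing: 3 µM, single dose. Times: compound preincubation 140 s before EC20 acetylcholine addition. Signal: Fluo-8 calcium fluorescence. Measure: % activation relative to EC20 and EC100 ACh responses. Repeats: singlicate, one well per test compound.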
M5 antag – human M5 muscarinic receptor antagonists, primary screen, CHO cells, Fluo-8 calcium fluorescence; inhibition, % at 3 µM; CHO-hM5 cells, ACh EC80; Muscarinic acetylcholine receptor M5 (Homo sapiens), P08912; 360,000 compounds, 0.59% hits; AID 624040, 2012;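 active = inhibition above a per-plate cutoff, the mean of that plate's test compounds plus 3 SD, cut at about 27% in these data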;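 also: 0% = acetylcholine EC80 with DMSO and 100% = DMSO without agonist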
Numbers without * were called inactive.

What do the screens show for `CCN(CC#CCC(O)(c1ccccc1)C1CCCC1)C(C)C` (centres undefined)?
CHRM4 agonist: 2; M4 PAM: -14; M5 ag: -11; M4 antag: 92*; M5 PAM: -15; M5 antag: 83*

Results for CCN(CC)S(=O)(=O)c1ccc(N2CCN(c3ccccc3OC)CC2)c(N)c1 ?
CHRM4 agonist: 18; M4 PAM: -15; M5 ag: 7; M4 antag: 20; M5 PAM: -16; M5 antag: 30*

How did CC(C)(C)n1nnnc1C(c1ccccc1)N1CCN(C/C=C/c2ccccc2)CC1 (centres undefined) do in these assays?
CHRM4 agonist: 1; M4 PAM: -15; M5 ag: -7; M4 antag: 28*; M5 PAM: -22; M5 antag: 68*

What do the screens show for `O=C(NCc1ccccc1)C(CCc1ccccc1)n1c(=O)c(-c2cc3ccccc3[nH]2)nc2ccccc21` (centres undefined)?
CHRM4 agonist: 2; M4 PAM: 4; M5 ag: 3; M4 antag: -4; M5 PAM: 2; M5 antag: 5

How did Cc1ccc2c(c1)C(=O)N1[C@H]3c4ccccc4OC[C@@H]3[C@H](c3ccccc3)[C@]1(C)C(=O)N2 do in these assays?
CHRM4 agonist: 1; M4 PAM: -14; M5 ag: -6; M4 antag: 53*; M5 PAM: -36; M5 antag: 17

What do the screens show for `CN(C)c1nc(N)c([N+](=O)[O-])c(NCCO)n1`?
CHRM4 agonist: 0; M4 PAM: -2; M5 ag: 0; M4 antag: -6; M5 PAM: -1; M5 antag: -1

What do the screens show for `CCOCCCn1c(=S)[nH]c2cc(C(=O)NCCc3ccccc3)ccc2c1=O`?
CHRM4 agonist: 3; M4 PAM: 2; M5 ag: -3; M4 antag: 1; M5 PAM: -1; M5 antag: 2

How did CCOC(=O)C(C(=O)Nc1ccc(C)cc1)C1CCCCC1 (centres undefined) do in these assays?
CHRM4 agonist: 0; M4 PAM: 45*; M5 ag: -8; M4 antag: -2; M5 PAM: 7; M5 antag: -1

What do the screens show for `CCC1CCCCN1CCCNC(=O)c1ccc2c(c1)N(Cc1c(F)cccc1Cl)C(=O)CS2` (centres undefined)?
CHRM4 agonist: 2; M4 PAM: -28; M5 ag: -11; M4 antag: 100*; M5 PAM: -19; M5 antag: 76*

How did Cc1ccc(NC(=O)Cn2cc(C=O)c3ccccc32)cc1 do in these assays?
CHRM4 agonist: 7; M4 PAM: -7; M5 ag: -3; M4 antag: 3; M5 PAM: -14; M5 antag: 26

Results for COC(=O)c1cc(NC(=S)NCc2ccc(Cl)cc2)cc(C(=O)OC)c1 ?
CHRM4 agonist: 18; M4 PAM: -6; M5 ag: 12; M4 antag: 13; M5 PAM: -14; M5 antag: 29*

What do the screens show for `NCCCn1c(C(=O)c2cc(Cl)c(N)c(Cl)c2)c2ccc(C(F)(F)F)cc2[n+]1[O-]`?
CHRM4 agonist: 7; M4 PAM: 7; M5 ag: 7; M4 antag: -8; M5 PAM: 19*; M5 antag: -7

What do the screens show for `OCCN(CC#CCC(O)(c1ccccc1)C1CCCC1)CCO` (centres undefined)?
CHRM4 agonist: 1; M4 PAM: -1; M5 ag: -13; M4 antag: -7; M5 PAM: 7; M5 antag: -1

How did Nn1c(=O)c2ccccc2n2c(SCc3ccccc3)nnc12 do in these assays?
CHRM4 agonist: 2; M4 PAM: 13; M5 ag: -4; M4 antag: -17; M5 PAM: 38*; M5 antag: 29*

What do the screens show for `CCn1c(SCC(=O)c2cc(C)n(CC3CCCO3)c2C)nc2ccccc21` (centres undefined)?
CHRM4 agonist: 6; M4 PAM: -4; M5 ag: -6; M4 antag: -9; M5 PAM: -5; M5 antag: 9

What do the screens show for `CC(C)(C)c1ccc(C(=O)NCC2CCCN2S(=O)(=O)c2ccccc2)cc1` (centres undefined)?
CHRM4 agonist: 5; M4 PAM: 4; M5 ag: 0; M4 antag: -16; M5 PAM: -8; M5 antag: 2

Results for COC(=O)c1ccccc1NC(=O)CSc1nc(C)cc(C)n1 ?
CHRM4 agonist: 1; M4 PAM: -3; M5 ag: 4; M4 antag: -8; M5 PAM: 12; M5 antag: -18

How did CCN(CC)C(=O)c1cccc(NC(=O)C2CCN(C(=O)c3cccs3)CC2)c1 do in these assays?
CHRM4 agonist: 2; M4 PAM: 4; M5 ag: 1; M4 antag: -8; M5 PAM: 8; M5 antag: 4

What do the screens show for `O=C(CCc1nnc(Cc2c[nH]c3ccccc23)o1)NCCC1CCCCO1` (centres undefined)?
CHRM4 agonist: 0; M4 PAM: 4; M5 ag: 1; M4 antag: -26; M5 PAM: 0; M5 antag: 0

Results for CNc1ccc(C=C2C=Cc3ccccc32)cc1 ?
CHRM4 agonist: 3; M4 PAM: 8; M5 ag: 6; M4 antag: -5; M5 PAM: 2; M5 antag: 2

What do the screens show for `CN(c1ccccc1)c1ccc(/C=C/[N+](=O)[O-])cc1`?
CHRM4 agonist: 16; M4 PAM: -15; M5 ag: 44*; M4 antag: 36*; M5 PAM: -8; M5 antag: 71*

What do the screens show for `O=C(NC1CCCCC1)c1ccc(-c2cn[nH]c2)c2ccoc12`?
CHRM4 agonist: 2; M4 PAM: 3; M5 ag: 4; M4 antag: -7; M5 PAM: -2; M5 antag: 5

Results for O=c1c2ccccc2nc(/C=C/c2cc(Br)ccc2O)n1CCCO ?
CHRM4 agonist: 24; M4 PAM: -13; M5 ag: 1; M4 antag: 8; M5 PAM: -8; M5 antag: 7
